Among the data in ChEMBL document CHEMBL1124009 (J Med Chem, 1988) are IC50 values, retold here.

A word on the IC50: it is the concentration needed to halve the response being measured. The low end stands for higher potency, the high end for lower potency.

The target of assay [1] is Somatostatin receptor. Nature of the assay: Binding affinity in competition with [125I]- CGP-23996 in somatostatin receptor binding to rat brain membrane. In a few lines:
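Rat whole-brain membranes (adult male Sprague–Dawley) at 1.0% final tissue were incubated with 0.2 nM [125I]CGP 23,996 and analogues at 100–0.3 μM. Buffer was 50 mM Tris pH 7.4 with 2.0 mg/mL BSA, 20 μg/mL bacitracin and 5 mM MgCl2. Incubation ran 1 h at 37 °C and ended by rapid filtration through BSA-soaked GF/B filters.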

In assay [2] the target is Mu-type opioid receptor (Rattus norvegicus, UniProt P33535). Kind of assay: Binding affinity in competition with [3H]- CTOP in Opioid receptor mu 1 binding to rat brain membrane. The gist of the method: (§1)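 Brains (minus cerebellum) of male Sprague–Dawley rats (200–250 g) were homogenized, preincubated 30 min at 25 °C and centrifuged twice at 43000g. Homogenate at 0.5% final was incubated with 0.5 nM [3H]CTOP (μ) or 1.0 nM [3H]DPDPE (δ) in 50 mM Tris-HCl pH 7.4 with 5 mM MgCl2, BSA 1 mg/mL and 100 μM PMSF, 120 min at 25 °C, in duplicate. Nonspecific binding was taken with 1 μM naloxone; bound label was filtered and scintillation counted; curves were fit by nonlinear least squares.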

Assay [3] addresses Delta-type opioid receptor (Rattus norvegicus, UniProt P33533). Nature of the assay: Binding affinity in competition with [3H]- DPDPE in Opioid receptor delta 1 binding to rat brain membrane. In a few lines:
as §1

Chain of Mu-type opioid receptor (P33535 whole entry): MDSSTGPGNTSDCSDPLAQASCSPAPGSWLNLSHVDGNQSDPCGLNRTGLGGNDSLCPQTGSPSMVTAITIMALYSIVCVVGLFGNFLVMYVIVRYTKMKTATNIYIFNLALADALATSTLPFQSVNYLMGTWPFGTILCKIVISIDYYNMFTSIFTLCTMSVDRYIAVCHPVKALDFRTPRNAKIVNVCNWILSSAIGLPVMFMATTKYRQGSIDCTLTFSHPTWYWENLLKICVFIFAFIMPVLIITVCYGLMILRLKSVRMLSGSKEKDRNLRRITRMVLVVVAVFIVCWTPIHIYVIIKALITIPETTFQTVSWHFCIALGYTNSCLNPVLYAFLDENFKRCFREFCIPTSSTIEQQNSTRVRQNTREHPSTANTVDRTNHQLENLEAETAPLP
Chain of Delta-type opioid receptor (P33533 whole entry): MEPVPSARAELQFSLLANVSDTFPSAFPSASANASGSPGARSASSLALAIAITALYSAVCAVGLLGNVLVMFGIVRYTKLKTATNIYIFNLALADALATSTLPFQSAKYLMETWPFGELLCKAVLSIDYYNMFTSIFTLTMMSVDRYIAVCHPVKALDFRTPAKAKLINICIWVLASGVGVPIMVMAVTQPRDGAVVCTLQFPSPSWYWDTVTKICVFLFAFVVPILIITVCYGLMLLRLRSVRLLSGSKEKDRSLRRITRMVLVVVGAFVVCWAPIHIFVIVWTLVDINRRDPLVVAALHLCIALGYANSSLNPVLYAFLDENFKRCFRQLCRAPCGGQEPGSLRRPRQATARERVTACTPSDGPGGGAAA

In assay [1], `C[C@@H](O)[C@@H]1NC(=O)[C@H](CCCCN)NC(=O)C(Cc2c[nH]c3ccccc23)NC(=O)[C@H](Cc2ccc(O)cc2)NC(=O)[C@@H](NC(=O)[C@H]2Cc3ccccc3CN2)CSSC(C)(C)[C@@H](C(=O)N[C@@H](CO)C(N)=O)NC1=O` (stereo in doubt) [listing 1 of 2 here] displayed an IC50 of 1.499 µM.

Turning to `C[C@@H](O)[C@@H]1NC(=O)[C@H](CCCCN)NC(=O)C(Cc2c[nH]c3ccccc23)NC(=O)[C@H](Cc2ccc(O)cc2)NC(=O)[C@@H](NC(=O)[C@H](N)Cc2ccccc2)CSSC(C)(C)[C@@H](C(=O)N[C@@H](CC(N)=O)C(N)=O)NC1=O` (stereo in doubt) [listing 1 of 2 here], the IC50 in assay [2] was 0.13 µM; in assay [3], more than 10 µM.

Regarding `C[C@@H](O)[C@@H]1NC(=O)[C@H](CCCCN)NC(=O)C(Cc2c[nH]c3ccccc23)NC(=O)[C@H](Cc2ccc(O)cc2)NC(=O)[C@@H](NC(=O)[C@H](N)Cc2ccccc2)CSSC(C)(C)[C@@H](C(=O)N[C@@H](CC(=O)O)C(N)=O)NC1=O` (stereo in doubt) [listing 1 of 2 here], in assay [1], the IC50 stood at 8.3 µM.

Take `CN[C@H](Cc1ccccc1)C(=O)N[C@H]1CSSC(C)(C)[C@@H](C(=O)N[C@H](C(N)=O)[C@@H](C)O)NC(=O)[C@H]([C@@H](C)O)NC(=O)[C@H](CCCN)NC(=O)C(Cc2c[nH]c3ccccc23)NC(=O)[C@H](Cc2ccc(O)cc2)NC1=O` (stereo in doubt) [listing 1 of 2 here]: the IC50 is 0.284 µM in assay [2] and more than 10 µM in assay [3].

Consider `C[C@@H](O)[C@@H]1NC(=O)[C@H](CCCCN)NC(=O)C(Cc2c[nH]c3ccccc23)NC(=O)[C@H](Cc2ccc(O)cc2)NC(=O)[C@@H](NC(=O)[C@H](N)Cc2ccccc2)CSSC(C)(C)[C@@H](C(N)=O)NC1=O` (stereo in doubt) [listing 1 of 2 here], for which the IC50 in assay [1] was found to be 1.942 µM.

On to `C[C@@H](O)[C@@H]1NC(=O)[C@H](CCCCN)NC(=O)C(Cc2c[nH]c3ccccc23)NC(=O)[C@H](Cc2ccc(O)cc2)NC(=O)[C@@H](NC(=O)[C@H](N)Cc2ccccc2)CSSC(C)(C)[C@@H](C(N)=O)NC1=O` (stereo in doubt) [listing 2 of 2 here], for which the IC50 in assay [2] is 0.115 µM; in assay [3], more than 10 µM.

In assay [3], `C[C@@H](O)[C@H](NC(=O)[C@H]1NC(=O)[C@H](CC(N)=O)NC(=O)[C@H](Cc2ccc(O)cc2)NC(=O)[C@@H](NC(=O)[C@H](N)Cc2ccccc2)CSSC1(C)C)C(N)=O` showed an IC50 of more than 10 µM.

`C[C@@H](O)[C@H](NC(=O)[C@@H]1NC(=O)[C@H]([C@@H](C)O)NC(=O)[C@@H](Cc2c[nH]c3ccccc23)NC(=O)[C@H](Cc2ccc(O)cc2)NC(=O)[C@@H](NC(=O)[C@H](N)Cc2ccccc2)CSSC1(C)C)C(N)=O`: the IC50 was determined as 10 µM in assay [2] and 7.82 µM in assay [3].

Turning to `C[C@@H](O)[C@H](NC(=O)[C@H]1NC(=O)[C@H]([C@@H](C)O)NC(=O)[C@H](CCCN)NC(=O)[C@@H](Cc2c[nH]c3ccccc23)NC(=O)[C@H](Cc2ccc(O)cc2)NC(=O)[C@@H](NC(=O)[C@H](N)Cc2ccccc2)CSSC1(C)C)C(N)=O`, the concentration for half-maximal inhibition (IC50) in assay [3] is 5.6 µM.

Turning to `C[C@@H](O)[C@H](NC(=O)[C@@H]1NC(=O)[C@H](CCCCN)NC(=O)C(Cc2c[nH]c3ccccc23)NC(=O)[C@H](Cc2ccc(O)cc2)NC(=O)[C@@H](NC(=O)[C@@H](N)Cc2ccccc2)CSSC1(C)C)C(N)=O` (stereo in doubt) [listing 1 of 2 here], the IC50 in assay [3] was more than 10 µM.

Regarding `C[C@@H](O)[C@@H]1NC(=O)[C@H](CCCCN)NC(=O)C(Cc2c[nH]c3ccccc23)NC(=O)[C@H](Cc2ccc(O)cc2)NC(=O)[C@@H](NC(=O)[C@H](N)Cc2ccccc2)CSSC(C)(C)[C@@H](C(=O)N[C@@H](CC(=O)O)C(N)=O)NC1=O` (stereo in doubt) [listing 2 of 2 here], the IC50 was 3.47 µM in assay [2] and more than 10 µM in assay [3].

`C[C@@H](O)[C@H](NC(=O)[C@H]1NC(=O)[C@H]([C@@H](C)O)NC(=O)[C@H](CCCCN)NC(=O)C(Cc2c[nH]c3ccccc23)NC(=O)[C@@H](Cc2ccc(O)cc2)NC(=O)[C@@H](NC(=O)[C@H]2Cc3ccccc3CN2)CSSC1(C)C)C(N)=O` (stereo in doubt): the IC50 in assay [1] came to 0.949 µM.

`CN[C@H](Cc1ccccc1)C(=O)N[C@H]1CSSC(C)(C)[C@@H](C(=O)N[C@H](C(N)=O)[C@@H](C)O)NC(=O)[C@H]([C@@H](C)O)NC(=O)[C@H](CCCN)NC(=O)C(Cc2c[nH]c3ccccc23)NC(=O)[C@H](Cc2ccc(O)cc2)NC1=O` (stereo in doubt) [listing 2 of 2 here] returned an IC50 in assay [1] of 8.054 µM.

For the compound `C[C@@H](O)[C@H](NC(=O)[C@H]1NC(=O)[C@H]([C@@H](C)O)NC(=O)[C@H](CCCCN)NC(=O)C(Cc2c[nH]c3ccccc23)NC(=O)[C@H](Cc2ccc(O)cc2)NC(=O)[C@@H](NC(=O)C(N)Cc2c[nH]c3ccccc23)CSSC1(C)C)C(N)=O` (stereo in doubt), the IC50 in assay [1] came out at 1.599 µM.

The compound `C[C@@H](O)[C@@H]1NC(=O)[C@H](CCCCN)NC(=O)C(Cc2c[nH]c3ccccc23)NC(=O)[C@H](Cc2ccc(O)cc2)NC(=O)[C@@H](NC(=O)[C@H](N)Cc2ccccc2)CSSC(C)(C)[C@@H](C(=O)N[C@@H](CC(N)=O)C(N)=O)NC1=O` (stereo in doubt) [listing 2 of 2 here] registered an IC50 in assay [1] of 1.801 µM.

Turning to `C[C@@H](O)[C@H](NC(=O)[C@@H]1NC(=O)[C@H](CCCCN)NC(=O)C(Cc2c[nH]c3ccccc23)NC(=O)[C@H](Cc2ccc(O)cc2)NC(=O)[C@@H](NC(=O)[C@@H](N)Cc2ccccc2)CSSC1(C)C)C(N)=O` (stereo in doubt) [listing 2 of 2 here], in assay [1], the IC50 stood at 6.103 µM.

`C[C@@H](O)[C@@H]1NC(=O)[C@H](CCCCN)NC(=O)C(Cc2c[nH]c3ccccc23)NC(=O)[C@H](Cc2ccc(O)cc2)NC(=O)[C@@H](NC(=O)[C@H]2Cc3ccccc3CN2)CSSC(C)(C)[C@@H](C(=O)N[C@@H](CO)C(N)=O)NC1=O` (stereo in doubt) [listing 2 of 2 here]: the IC50 in assay [2] was determined as 0.0078 µM; in assay [3] it was 3.83 µM.

`C[C@@H](O)[C@H](NC(=O)[C@H]1NC(=O)[C@H]([C@@H](C)O)NC(=O)[C@H](CCCN)NC(=O)C(Cc2c[nH]c3ccccc23)NC(=O)[C@@H](Cc2ccc(O)cc2)NC(=O)[C@@H](NC(=O)[C@H]2Cc3ccccc3CN2C(=O)CN)CSSC1(C)C)C(N)=O` (stereo in doubt) [listing 1 of 2 here]: the IC50 in assay [1] turned out to be 19.408 µM.

`C[C@@H](O)[C@@H]1NC(=O)[C@H](CCCN)NC(=O)C(Cc2c[nH]c3ccccc23)NC(=O)[C@H](Cc2ccc(O)cc2)NC(=O)[C@@H](NC(=O)[C@H](N)Cc2ccccc2)CSSC(C)(C)[C@@H](C(N)=O)NC1=O` (stereo in doubt) registered a half-inhibitory concentration (IC50) in assay [1] of 47.273 µM.

In assay [1], `C[C@@H](O)[C@H](NC(=O)[C@H]1NC(=O)[C@H](CCCCN)NC(=O)C(Cc2c[nH]c3ccccc23)NC(=O)[C@@H](Cc2ccc(O)cc2)NC(=O)[C@@H](NC(=O)[C@H]2Cc3ccccc3CN2)CSSC1(C)C)C(N)=O` (stereo in doubt) displayed an IC50 of 13.61 µM.

For the compound `C[C@@H](O)[C@H](NC(=O)[C@H]1NC(=O)[C@H]([C@@H](C)O)NC(=O)[C@H](CCCN)NC(=O)C(Cc2c[nH]c3ccccc23)NC(=O)[C@@H](Cc2ccc(O)cc2)NC(=O)[C@@H](NC(=O)[C@H]2Cc3ccccc3CN2C(=O)CN)CSSC1(C)C)C(N)=O` (stereo in doubt) [listing 2 of 2 here], the 50% inhibitory concentration (IC50) in assay [2] was found to be 0.278 µM; in assay [3] it was 5.35 µM.

Take `C[C@@H](O)[C@H](NC(=O)[C@H]1NC(=O)[C@H](CC(N)=O)NC(=O)[C@H](Cc2ccccc2)NC(=O)[C@@H](NC(=O)[C@H](N)Cc2ccc(O)cc2)CSSC1(C)C)C(N)=O`: the IC50 in assay [2] was 7.47 µM; in assay [3], not below 10 µM.

Compound `C[C@@H](O)[C@@H]1NC(=O)[C@H](CCCCN)NC(=O)C(Cc2c[nH]c3ccccc23)NC(=O)[C@H](Cc2ccc(O)cc2)NC(=O)[C@@H](NC(=O)[C@H](N)Cc2ccccc2)CSSC(C)(C)[C@@H](C(=O)N[C@@H](CO)C(N)=O)NC1=O` (stereo in doubt) yielded an IC50 in assay [1] of 1.888 µM.
